Measurements: ChEMBL document CHEMBL1773027, “Development of new indole-derived neuroprotective agents” (2011)
Activity calls are given as the source filed them. The rule behind the calls is not given here.

Assays:
Rattus norvegicus [1] = test: Neuroprotective activity against ACR-intoxicated Sprague-Dawley rat assessed as increase in CK level in brain at 50 mg/kg, ip administered 10 mins prior to ACR injection 3 days per week for 3 weeks by spectrofluorimetrically relative to control; assay type: functional; conditions: route intraperitoneal
Summary of the method: (§1)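 Female Sprague–Dawley rats (n = 10/group) were dosed ip with ACR 50 mg/kg (water). Pretreatment was 50 mg/kg ip in 2% Tween 80 given 10 min earlier, 3 days/week for 3 weeks. The brain 10% homogenate (50 mM Tris–HCl pH 7.4, 300 mM sucrose) was centrifuged 1800 × g for 10 min at 4 °C. Supernatant LDH and CK activities were read spectrophotometrically by kit, as U/mg protein.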

Rattus norvegicus [2] = test: Neuroprotective activity against ACR-intoxicated Sprague-Dawley rat assessed as increase in adrenaline level in brain at 50 mg/kg, ip administered 10 mins prior to ACR injection 3 days per week for 3 weeks by ELISA relative to control; assay type: functional; conditions: route intraperitoneal
Summary of the method: (§2)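 Female Sprague–Dawley rats (n = 10/group) were injected with ACR 50 mg/kg ip in water, with agent at 50 mg/kg ip in 2% Tween 80 10 min before, 3 days/week for 3 weeks. Brain was homogenized 10% w/v in 50 mM Tris–HCl pH 7.4 with 300 mM sucrose and spun 1800 × g for 10 min at 4 °C. Adrenaline and noradrenaline were measured in the supernatant, as ng/mg protein.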

Rattus norvegicus [3] = test: Neuroprotective activity against ACR-intoxicated Sprague-Dawley rat assessed as increase in noradrenaline level in brain at 50 mg/kg, ip administered 10 mins prior to ACR injection 3 days per week for 3 weeks by ELISA relative to control; assay type: functional; conditions: route intraperitoneal; summary of the method: as §2
Rattus norvegicus [4] = test: Neuroprotective activity against ACR-intoxicated Sprague-Dawley rat assessed as increase in Gpx level in brain at 50 mg/kg, ip administered 10 mins prior to ACR injection 3 days per week for 3 weeks […] relative to control; assay type: functional; conditions: route intraperitoneal
Rattus norvegicus [5] = test: Neuroprotective activity against ACR-intoxicated Sprague-Dawley rat assessed as decrease in malinoaldehyde level in brain at 50 mg/kg, ip administered 10 mins prior to ACR injection 3 days per week for 3 weeks […] relative to control; assay type: functional; design: scale not given: the % may be the effect or the level left; conditions: route intraperitoneal
Rattus norvegicus [6] = test: Neuroprotective activity against ACR-intoxicated Sprague-Dawley rat assessed as increase in SOD level in brain at 50 mg/kg, ip administered 10 mins prior to ACR injection 3 days per week for 3 weeks by spectrofluorimetrically relative to control; assay type: functional; conditions: route intraperitoneal
Summary of the method: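 Female Sprague–Dawley rats (160–180 g, n = 10/group) received ACR 50 mg/kg ip in water. Test agents were given at 50 mg/kg ip in 2% Tween 80, 10 min before ACR, 3 days/week for 3 weeks. Brain was homogenized 10% w/v in ice-cold 50 mM Tris–HCl pH 7.4 with 300 mM sucrose and spun 1800 × g for 10 min at 4 °C. Supernatant MDA, GSH, GPx and SOD were read spectrophotometrically by kit and expressed per mg protein (Lowry).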

Rattus norvegicus [7] = test: Neuroprotective activity against ACR-intoxicated Sprague-Dawley rat assessed as decrease in LDH level in brain at 50 mg/kg, ip administered 10 mins prior to ACR injection 3 days per week for 3 weeks by spectrofluorimetrically relative to control; assay type: functional; design: scale not given: the % may be the effect or the level left; conditions: route intraperitoneal; summary of the method: as §1
Rattus norvegicus [8] = test: Neuroprotective activity against ACR-intoxicated Sprague-Dawley rat assessed as increase in GSH level in brain at 50 mg/kg, ip administered 10 mins prior to ACR injection 3 days per week for 3 weeks […] relative to control; assay type: functional; conditions: route intraperitoneal
Rattus norvegicus [9] = test: Neuroprotective activity against ACR-intoxicated Sprague-Dawley rat assessed as increase in dopamine level in brain at 50 mg/kg, ip administered 10 mins prior to ACR injection 3 days per week for 3 weeks by spectrofluorimetrically relative to control; assay type: functional; conditions: route intraperitoneal
Summary of the method: (§3)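 In this rat model (female Sprague–Dawley, n = 10/group), ACR 50 mg/kg ip in water was preceded by 10 min with agent at 50 mg/kg ip in 2% Tween 80, 3 days/week for 3 weeks. Brain dopamine was determined spectrofluorimetrically and expressed as ng/g tissue.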

Brain = test: Neuroprotective activity against ACR-intoxicated Sprague-Dawley rat brain assessed as appearance of normal neuron at 50 mg/kg, ip administered 10 mins prior to ACR injection 3 days per week for 3 weeks by hematoxylin and eosin staining method relative to ACR group; assay type: functional, organism-based; design: dose 50 mg/kg
Summary of the method: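 After 3 weeks of ACR (50 mg/kg ip, water) plus pretreatment (50 mg/kg ip in 2% Tween 80, 10 min before, 3 days/week), rat brains were fixed in buffered formalin for 1 week. They were then washed in tap water for 24 h, dehydrated through graded alcohol, cleared in xylene and paraffin-embedded. Sections were examined microscopically for neuronal morphology.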

Rattus norvegicus [10] = test: Neuroprotective activity against ACR-intoxicated Sprague-Dawley rat assessed as decrease in GSH level in brain at 50 mg/kg, ip administered 10 mins prior to ACR injection 3 days per week for 3 weeks […] relative to control; assay type: functional; design: scale not given: the % may be the effect or the level left; conditions: route intraperitoneal
Rattus norvegicus [11] = test: Neuroprotective activity against ACR-intoxicated Sprague-Dawley rat assessed as decrease in dopamine level in brain at 50 mg/kg, ip administered 10 mins prior to ACR injection 3 days per week for 3 weeks by spectrofluorimetrically relative to control; assay type: functional; design: scale not given: the % may be the effect or the level left; conditions: route intraperitoneal; summary of the method: as §3

Structure (SMILES)	Activity (Rattus norvegicus [1]) [%]	Activity (Rattus norvegicus [2]) [%]	Activity (Rattus norvegicus [3]) [%]	Activity (Rattus norvegicus [4]) [%]	Activity (Rattus norvegicus [5]) [%]	Activity (Rattus norvegicus [6]) [%]	Activity (Rattus norvegicus [7]) [%]	Activity (Rattus norvegicus [8]) [%]	Activity (Rattus norvegicus [9]) [%]	Activity (Brain)	Activity (Rattus norvegicus [10]) [%]	Activity (Rattus norvegicus [11]) [%]
N[C@@H](Cc1c[nH]c2ccccc12)C(=O)O [TRYPTOPHAN]	27	17	16	38	25	18	35	9	21			
C=NC(Cc1c[nH]c2ccccc12)C(=O)C1C(N)=NC(=N)N=C1N (centres undefined)	7	10	1	1	5	3	10			Active	18	2
CCOC(=O)c1c(N)cnc(Cc2c[nH]c3ccccc23)c1Nc1ccccc1	14	14	2	23	10	6	20		9	Active	18	
C=NC(Cc1c[nH]c2ccccc12)C(=O)C1C(N)=NNC1N (centres undefined)	22	15	6	25	22	12	20	9	15	Active		
O=C(Cc1nnn[nH]1)NC(Cc1c[nH]c2ccccc12)C(=O)O (centres undefined)	64	67	21	50	26	94	35	36	29	Active		
